Experimental data published in ChEMBL document CHEMBL2331083, “Magnolia Extract, Magnolol, and Metabolites: Activation of Cannabinoid CB2 Receptors and Blockade of the Related GPR55” (ACS Med Chem Lett, 2013).
Calls of active or inactive are those of the source. No cut-off for these calls is given here.

Key:
[1] = biological target: T1, Monoglyceride lipase (Rattus norvegicus) (UniProt Q8R431); test: Inhibition of MAGL in rat brain microsome using pyrenylbutanamide as substrate after 60 mins by HPLC analysis; type: microsomes
T1 sequence (whole entry): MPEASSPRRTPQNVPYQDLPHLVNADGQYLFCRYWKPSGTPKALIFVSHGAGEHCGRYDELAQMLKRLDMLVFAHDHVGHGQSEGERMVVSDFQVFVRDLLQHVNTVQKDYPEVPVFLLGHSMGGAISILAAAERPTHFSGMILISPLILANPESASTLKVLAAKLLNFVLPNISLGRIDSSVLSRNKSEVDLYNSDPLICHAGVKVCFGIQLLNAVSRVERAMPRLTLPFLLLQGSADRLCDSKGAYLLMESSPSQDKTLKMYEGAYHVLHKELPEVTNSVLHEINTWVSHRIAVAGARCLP
How it was run: (§1)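 Rat brain preparations were used as the FAAH or MAGL enzyme source. Compounds were tested at 10 μM and the extract at 50 μg/mL, read as percent inhibition.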

[2] = biological target: T2, Fatty-acid amide hydrolase 1 (Rattus norvegicus) (UniProt P97612); test: Inhibition of FAAH in rat brain microsome using pyrenylbutanamide as substrate after 60 mins by HPLC analysis; type: microsomes; how it was run: as §1
T2 sequence (whole entry): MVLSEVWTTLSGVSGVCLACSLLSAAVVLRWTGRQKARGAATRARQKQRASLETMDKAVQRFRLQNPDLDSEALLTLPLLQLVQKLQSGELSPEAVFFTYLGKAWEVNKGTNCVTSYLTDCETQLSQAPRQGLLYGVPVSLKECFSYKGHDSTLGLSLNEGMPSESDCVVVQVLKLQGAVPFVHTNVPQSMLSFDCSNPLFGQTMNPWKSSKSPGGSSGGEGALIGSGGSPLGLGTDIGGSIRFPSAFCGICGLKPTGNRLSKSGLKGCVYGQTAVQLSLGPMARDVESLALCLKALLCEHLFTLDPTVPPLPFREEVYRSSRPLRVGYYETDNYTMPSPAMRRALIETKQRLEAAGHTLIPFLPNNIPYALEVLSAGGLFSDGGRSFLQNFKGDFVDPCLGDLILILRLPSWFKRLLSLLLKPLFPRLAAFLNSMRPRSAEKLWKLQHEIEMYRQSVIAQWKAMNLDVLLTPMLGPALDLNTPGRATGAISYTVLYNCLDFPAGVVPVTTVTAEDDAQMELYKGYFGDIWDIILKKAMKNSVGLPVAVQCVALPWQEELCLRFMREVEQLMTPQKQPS

[3] = biological target: G-protein coupled receptor 55 (Homo sapiens) (UniProt Q9Y2T6); test: Antagonist activity at human GPR55 expressed in CHO cells assessed as inhibition of LPI-induced beta-arrestin translocation at 10 uM after 90 mins by luminescence assay; type: cell-based
Sequence of G-protein coupled receptor 55 (Homo sapiens) (Q9Y2T6 whole entry, the tested form may be a part): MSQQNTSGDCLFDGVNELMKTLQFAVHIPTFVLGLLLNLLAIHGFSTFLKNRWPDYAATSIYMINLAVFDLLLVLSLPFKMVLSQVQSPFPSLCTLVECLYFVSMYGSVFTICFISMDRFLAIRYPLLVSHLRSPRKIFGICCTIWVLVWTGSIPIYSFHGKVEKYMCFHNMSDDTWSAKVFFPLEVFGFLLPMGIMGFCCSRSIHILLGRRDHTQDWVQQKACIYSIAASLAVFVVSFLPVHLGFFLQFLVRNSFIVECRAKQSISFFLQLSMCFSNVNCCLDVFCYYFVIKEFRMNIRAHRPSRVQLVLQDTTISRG
How it was run: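 Human GPR55 expressed recombinantly in CHO cells. β-Arrestin recruitment stimulated by LPI (1 μM) was read as luminescence by β-galactosidase enzyme fragment complementation. Test agents at 10 μM, extract at 50 μg/mL, with the LPI response set to 100%. KB derived from the rightward shift of the LPI concentration-response curve with antagonist present at 10 μM. Three independent experiments in duplicate.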

Cannabinoid receptor 2 [4] = biological target: T3, Cannabinoid receptor 2 (Homo sapiens, UniProt P34972); test: Agonist activity at recombinant human CB2 receptor expressed in CHO cells assessed as inhibition of forskolin-induced cAMP accumulation at 100 uM after 5 mins by cAMP-competition binding assay relative to CP55,940; type: functional, cell-based
T3 sequence (P34972 whole entry): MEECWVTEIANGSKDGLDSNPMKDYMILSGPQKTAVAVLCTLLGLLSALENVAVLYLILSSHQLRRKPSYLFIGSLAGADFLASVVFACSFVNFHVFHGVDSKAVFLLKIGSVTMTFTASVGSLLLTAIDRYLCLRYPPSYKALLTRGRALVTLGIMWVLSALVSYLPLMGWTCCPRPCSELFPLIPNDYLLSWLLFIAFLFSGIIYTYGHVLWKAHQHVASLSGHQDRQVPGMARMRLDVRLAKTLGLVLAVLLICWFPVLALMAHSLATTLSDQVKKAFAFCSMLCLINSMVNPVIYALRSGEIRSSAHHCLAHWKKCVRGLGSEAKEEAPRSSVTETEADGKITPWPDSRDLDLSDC
How it was run: (§2)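 Forskolin (10 μM)-stimulated cAMP accumulation in CHO cells stably expressing the human CB1 or CB2 receptor. Test agents at 100 μM. Efficacy given as a percentage of the maximal effect of the full agonist CP55,940 (1 μM), taken as 100%. At least three independent experiments, each run in duplicate.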

Cannabinoid receptor 1 [5] = biological target: T4, Cannabinoid receptor 1 (Homo sapiens, UniProt P21554); test: Agonist activity at recombinant human CB1 receptor expressed in CHO cells assessed as inhibition of forskolin-induced cAMP accumulation at 100 uM after 5 mins by cAMP-competition binding assay relative to CP55,940; type: functional, cell-based; how it was run: as §2
T4 sequence (P21554 whole entry): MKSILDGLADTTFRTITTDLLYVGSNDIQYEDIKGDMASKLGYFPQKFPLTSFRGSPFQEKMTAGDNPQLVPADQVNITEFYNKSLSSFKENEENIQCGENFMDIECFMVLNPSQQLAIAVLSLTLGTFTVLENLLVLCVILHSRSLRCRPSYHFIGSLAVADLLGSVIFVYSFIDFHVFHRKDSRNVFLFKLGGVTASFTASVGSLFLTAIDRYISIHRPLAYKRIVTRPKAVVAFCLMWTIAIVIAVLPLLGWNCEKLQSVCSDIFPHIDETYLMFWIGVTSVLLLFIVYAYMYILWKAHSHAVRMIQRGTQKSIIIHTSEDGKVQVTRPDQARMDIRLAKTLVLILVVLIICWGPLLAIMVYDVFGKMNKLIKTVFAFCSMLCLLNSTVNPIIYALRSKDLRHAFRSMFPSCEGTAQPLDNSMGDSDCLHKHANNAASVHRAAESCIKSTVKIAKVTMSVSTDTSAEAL

Cannabinoid receptor 2 [6] = biological target: T3, Cannabinoid receptor 2; test: Agonist activity at recombinant human CB2 receptor expressed in CHO cells assessed as inhibition of forskolin-induced cAMP accumulation after 5 mins by cAMP-competition binding assay; type: functional, cell-based
Cannabinoid receptor 1 [7] = biological target: T4, Cannabinoid receptor 1; test: Agonist activity at recombinant human CB1 receptor expressed in CHO cells assessed as inhibition of forskolin-induced cAMP accumulation after 5 mins by cAMP-competition binding assay; type: functional, cell-based
Cannabinoid receptor 2 [8] = biological target: T3, Cannabinoid receptor 2; test: Displacement of [3H]CP55,940 from recombinant human CB2 receptor expressed in CHO cells after 2 hrs by liquid scintillation counting; type: cell-based
Cannabinoid receptor 1 [9] = biological target: T4, Cannabinoid receptor 1; test: biochemical; type: cell-based, CHO
Cannabinoid receptor 2 [10] = biological target: T3, Cannabinoid receptor 2; test: Partial agonist activity at recombinant human CB2 receptor expressed in CHO cells assessed as inhibition of forskolin-induced cAMP accumulation at 100 uM after 5 mins by cAMP-competition binding assay relative to CP55,940; type: functional, cell-based
How it was run: (§3)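 CHO cells recombinantly expressing human CB1 or CB2 receptor; forskolin (10 μM)-stimulated cAMP accumulation inhibited by test compound over a concentration range. Efficacy measured at 100 μM relative to the maximal effect of full agonist CP55,940 (1 μM) = 100%. EC50 from concentration-response curves; at least three independent experiments in duplicate, means ± SEM.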

[11] = biological target: G-protein coupled receptor 55 (Homo sapiens) (UniProt Q9Y2T6); test: Antagonist activity at human GPR55 expressed in CHO cells assessed as inhibition of LPI-induced beta-arrestin translocation after 90 mins by luminescence assay; type: cell-based
How it was run: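 CHO cells expressing human GPR55; β-arrestin recruitment read as luminescence by β-galactosidase enzyme fragment complementation. LPI agonist curves run with and without test compound at 10 μM, giving a parallel shift from which KB was derived; single-point inhibition tested against LPI at 1 μM (100%). Three independent experiments in duplicate, means ± SEM.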

Cannabinoid receptor 2 [12] = biological target: T3, Cannabinoid receptor 2; settings: CHO, 10 uM
CHO = test: Ratio of EC50 for recombinant human CB1 receptor expressed in CHO cells to recombinant human CB2 receptor expressed in CHO cells assessed as inhibition of forskolin-induced cAMP accumulation; type: cell-based
Cannabinoid receptor 1 [13] = biological target: T4, Cannabinoid receptor 1; test: Partial agonist activity at recombinant human CB1 receptor expressed in CHO cells assessed as inhibition of forskolin-induced cAMP accumulation at 100 uM after 5 mins by cAMP-competition binding assay relative to CP55,940; type: functional, cell-based; how it was run: as §3

C/C=C/c1ccc(O)c(-c2cc(/C=C/C)ccc2O)c1
inhibition [1]: inactive | inhibition [2]: inactive | inhibition [3]: 0% | Efficacy (Cannabinoid receptor 2 [4]): 55% | Efficacy (Cannabinoid receptor 1 [5]): 134% | EC50 (Cannabinoid receptor 2 [6]): 8.73 µM | EC50 (Cannabinoid receptor 1 [7]): > 10 µM | Ki (Cannabinoid receptor 2 [8]): 3.14 µM | Ki (Cannabinoid receptor 1 [9]): > 10 µM

CCCc1ccc(O)c(-c2cc(CCC)ccc2O)c1
inhibition [1]: inactive | inhibition [2]: inactive | EC50 (Cannabinoid receptor 2 [10]): 0.17 µM | inhibition [3]: 96% | Kb [11]: 13.3 µM | Efficacy (Cannabinoid receptor 1 [5]): 124% | EC50 (Cannabinoid receptor 1 [7]): 9.01 µM | Ki (Cannabinoid receptor 2 [8]): 0.416 µM | Ki (Cannabinoid receptor 1 [9]): 2.26 µM | Efficacy (Cannabinoid receptor 2 [12]): 49%

CCCCCCC(C)(C)c1ccc([C@@H]2C[C@H](O)CC[C@H]2CCCO)c(O)c1
inhibition [3]: 92% | Kb [11]: 1.89 µM

C=CCc1ccc(O)c(-c2cc(CC(O)CO)ccc2O)c1 (racemic)
inhibition [1]: inactive | inhibition [2]: inactive | inhibition [3]: 4% | Ki (Cannabinoid receptor 2 [8]): > 10 µM | Ki (Cannabinoid receptor 1 [9]): > 10 µM

C=CCc1ccc(O)c(-c2ccc(O)c(CC=C)c2)c1 [HONOKIOL]
inhibition [1]: inactive | inhibition [2]: inactive | inhibition [3]: 42% | Efficacy (Cannabinoid receptor 2 [4]): 0% | Efficacy (Cannabinoid receptor 1 [5]): 168% | EC50 (Cannabinoid receptor 1 [7]): > 10 µM | Ki (Cannabinoid receptor 2 [8]): 5.61 µM | Ki (Cannabinoid receptor 1 [9]): 6.46 µM

C=CCc1ccc(O)c(-c2cc(CC=C)ccc2O)c1 [MAGNOLOL]
Ratio EC50 (CHO): 6 | inhibition [1]: inactive | inhibition [2]: inactive | EC50 (Cannabinoid receptor 1 [13]): 18.3 µM | EC50 (Cannabinoid receptor 2 [10]): 3.28 µM | inhibition [3]: 0% | Efficacy (Cannabinoid receptor 2 [4]): 31% | Efficacy (Cannabinoid receptor 1 [5]): 62% | Ki (Cannabinoid receptor 2 [8]): 1.44 µM | Ki (Cannabinoid receptor 1 [9]): 3.15 µM
